Experimental findings from article PMC12394810 (RSC Advances, 2025) are described below.

Holding throughout (type): cell-based
Test [1] concerns Escherichia coli MTCC 730. Briefly: Agar well diffusion, antibacterial. As to conditions: 1 mg/mL, 18 hrs. The essentials: (§1)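 Agar well diffusion per CLSI (2012). Bacteria grown on Mueller–Hinton agar and kept in Mueller–Hinton broth at 37 °C for 24 h. Inoculum spread evenly over the agar, 6–8 mm wells punched, and each well loaded with 20–100 μL test compound. Plates incubated at 37 °C and zones of inhibition measured in mm.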

Test [2] relates to Klebsiella pneumoniae MTCC 109. Briefly: Agar well diffusion, antibacterial. Conditions: 1 mg/mL, 18 hrs. A digest of the protocol:
as §1

In test [3] the test system is HEK-293 (human embryonic kidney cell line). Briefly: MTT cytotoxicity assay, HEK-293. As to conditions: HEK293, 48 h, read-out: IC50 HEK-293.
Test [4] relates to HepG2 (Human hematoma cell line). Kind of test: MTT cytotoxicity assay, HEPG2. Conditions: HepG2, 48 h, read-out: IC50 HEPG2. A digest of the protocol:
(§2)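 ATCC cells grown in DMEM with 10% FBS, 2 mM L-glutamine and 100 μg/mL penicillin–streptomycin at 37 °C, 5% CO2. Medium refreshed, 10 μL of 12 mM MTT stock added, then 4 h in the dark at 37 °C. Formazan dissolved in DMSO and read at 570 nm against media-only blanks. Three independent experiments; IC50 by linear regression.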

The subject of test [5] is DU145 (human prostate cell line). Briefly: MTT cytotoxicity assay, DU145. As to conditions: DU-145, 48 h, read-out: IC50 DU145. The essentials: as §2
Test [6] concerns Staphylococcus aureus MTCC 96. Kind of test: Agar well diffusion, antibacterial. Conditions: 1 mg/mL, 18 hrs. The essentials:
as §1

Test [7] relates to Bacillus subtilis MTCC 121. Kind of test: Agar well diffusion, antibacterial. Conditions: 1 mg/mL, 18 hrs. The essentials: as §1
In test [8] the test system is Candida albicans MTCC 227. Kind of test: Agar well diffusion, antifungal. As to conditions: for zone of inhibition at 1000 µg/mL: Candida albicans, MTCC227, 18 h, read-out: Zone of inhibition Candida albicans. A digest of the protocol: (§3)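 Fungal strains kept like the bacteria (Mueller–Hinton media) but at 30 °C. Agar well diffusion per CLSI (2012): inoculum spread over the agar, 6–8 mm wells punched, and 20–100 μL test compound added per well. Plates incubated at 30 °C and zone of inhibition diameter read in mm.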

The test system of test [9] is SKBR-3 (human breast cancer cell line). Briefly: MTT cytotoxicity assay, SKBR-3. As to conditions: SK-BR-3, 48 h, read-out: IC50 SKBR-3. The essentials:
as §2

For test [10], the system named is Candida tropicalis MTCC 230. Briefly: Agar well diffusion, antifungal. As to conditions: 1 mg/mL, 18 hrs. A digest of the protocol: as §3

Turning to `O=C/C=C/c1ccccc1` [Compound 1, (E)-3-phenylprop-2-enal, reference compound], in [1], the “Zone of inhibition Escherichia coli” value is on record as 7–8 mm. Moreover, the “Zone of inhibition Klebsiella pneumoniae” value in test [2] is listed as 7–8 mm. Besides, the IC50 in test [3] came to 20.6 ± 1 µM; in [4], 21.8 ± 1 µM; in [5], 22.4 ± 1.6 µM; in [9], 13.9 ± 1.6 µM. In test [6], the “Zone of inhibition Staphylococcus aureus” value is on record as 7–8 mm. Also, the “Zone of inhibition Bacillus subtilis” value in test [7] was 7–8 mm. Moreover, the zone of inhibition at 1000 µg/mL in [8] was determined as 11 mm.
Regarding `CCCCCCOc1ccccc1C(=O)/C=C/C=C/c1ccccc1` [Compound 5l, (2E,4E)-1-(2-(Hexyloxy)phenyl)-5-phenylpenta-2,4-dien-1-one], the concentration for half-maximal inhibition (IC50) in test [3] stood at 98 ± 10.1 µM; in test [4], 46.7 ± 2.2 µM; in test [5], 29 ± 2.1 µM; in test [9] it was 23.5 ± 4.1 µM. The “Zone of inhibition Candida tropicalis” value in test [10] is given as “showed activity”. For the same molecule, the “Zone of inhibition Candida albicans” value in [8] (1 mg/mL, 18 hrs) is “showed activity”. For the same molecule, the zone of inhibition at 1000 µg/mL in test [8] was found to be 8 mm.
